This is an account of results in ChEMBL document CHEMBL1649258, “Combined inactivation of lon and ycgE decreases multidrug susceptibility by reducing the amount of OmpF porin in Escherichia coli” (2009).

Values after ≈ are worked out from the molar mass of the structure shown.

The first assay has as its system Escherichia coli. In words: Antibacterial activity against wild-type Escherichia coli AG100 harboring IS186 insertion in lon3 gene and Tn5 insertion in ycgE gene at 26 degC by Etest method. It is filed as functional.
As usually defined, the MIC is the lowest concentration found to suppress growth. The low end stands for greater potency, the high end for weaker potency. The compound `O=C(N[C@H](CO)[C@H](O)c1ccc([N+](=O)[O-])cc1)C(Cl)Cl` [CHLORAMPHENICOL] displayed an MIC of 12 µg/mL (≈ 37.1 µM).

Take `C[C@H]1c2cccc(O)c2C(=O)C2=C(O)[C@]3(O)C(=O)C(C(N)=O)=C(O)[C@@H](N(C)C)[C@@H]3[C@@H](O)[C@@H]21.O` [DOXYCYCLINE]: the MIC came out at 2 µg/mL.

In the next assay the test system is Escherichia coli. In words: Antibacterial activity against wild-type Escherichia coli AG100 harboring IS186 insertion in lon3 gene, Tn5 insertion in ycgE gene, plasmid pET21b and pACT7SP at 26 degC by Etest method. It is filed as functional. The procedure, abridged: (§1)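 MIC by Etest on LB agar at 26°C for the lon ycgE strain with pACT7Sp plus pET21b or pET21b-ompF; plates contained 100 μg/ml ampicillin, 50 μg/ml spectinomycin and 0.1 mM IPTG to induce OmpF; averages of at least four measurements.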
Take `C[C@H]1c2cccc(O)c2C(=O)C2=C(O)[C@]3(O)C(=O)C(C(N)=O)=C(O)[C@@H](N(C)C)[C@@H]3[C@@H](O)[C@@H]21.O` [DOXYCYCLINE]: inhibition of growth (MIC) required 2 µg/mL.

The subject of a further assay is Escherichia coli. In words: Antibacterial activity against wild-type Escherichia coli AG100 harboring Tn5 insertion in ycgE gene at 26 degC by Etest method. The assay is classed as functional.
For the compound `O=C(N[C@H](CO)[C@H](O)c1ccc([N+](=O)[O-])cc1)C(Cl)Cl` [CHLORAMPHENICOL], the MIC stood at 4 µg/mL (≈ 12.4 µM).

The compound `C[C@H]1c2cccc(O)c2C(=O)C2=C(O)[C@]3(O)C(=O)C(C(N)=O)=C(O)[C@@H](N(C)C)[C@@H]3[C@@H](O)[C@@H]21.O` [DOXYCYCLINE] yielded a minimal inhibitory concentration (MIC) of 0.83 µg/mL.

In the next assay the test system is Escherichia coli. In words: Antibacterial activity against wild-type Escherichia coli AG100 at 26 degC by Etest method. It is filed as functional.
Regarding `O=C(N[C@H](CO)[C@H](O)c1ccc([N+](=O)[O-])cc1)C(Cl)Cl` [CHLORAMPHENICOL], the minimum inhibitory concentration (MIC) amounted to 4 µg/mL (≈ 12.4 µM).

Regarding `C[C@H]1c2cccc(O)c2C(=O)C2=C(O)[C@]3(O)C(=O)C(C(N)=O)=C(O)[C@@H](N(C)C)[C@@H]3[C@@H](O)[C@@H]21.O` [DOXYCYCLINE], the MIC was 0.5 µg/mL.

For a further assay, the system named is Escherichia coli. In words: Antibacterial activity against wild-type Escherichia coli AG100 harboring IS186 insertion in lon3 gene, Tn5 insertion in ycgE gene, plasmid pET21b carrying ompF gene and pACT7SP at 26 degC by Etest method. It is filed as functional. In short, it runs like this: as §1
For the compound `C[C@H]1c2cccc(O)c2C(=O)C2=C(O)[C@]3(O)C(=O)C(C(N)=O)=C(O)[C@@H](N(C)C)[C@@H]3[C@@H](O)[C@@H]21.O` [DOXYCYCLINE], the lowest concentration to inhibit growth (MIC) was 0.75 µg/mL.

Another assay relates to Escherichia coli. In words: Antibacterial activity against wild-type Escherichia coli AG100 harboring IS186 insertion in lon3 gene at 37 degC by Etest method. It is filed as functional.
Take `O=C(N[C@H](CO)[C@H](O)c1ccc([N+](=O)[O-])cc1)C(Cl)Cl` [CHLORAMPHENICOL]: the MIC is 4 µg/mL (≈ 12.4 µM).

The compound `C[C@H]1c2cccc(O)c2C(=O)C2=C(O)[C@]3(O)C(=O)C(C(N)=O)=C(O)[C@@H](N(C)C)[C@@H]3[C@@H](O)[C@@H]21.O` [DOXYCYCLINE] had an MIC of 1.17 µg/mL. Against the preceding compound, the MIC is about 3.4-fold lower.

For the next assay, the system named is Escherichia coli. In words: Antibacterial activity against wild-type Escherichia coli AG100 at 37 degC by Etest method. The assay is classed as functional.
With `O=C(N[C@H](CO)[C@H](O)c1ccc([N+](=O)[O-])cc1)C(Cl)Cl` [CHLORAMPHENICOL], the lowest concentration to inhibit growth (MIC) was 4 µg/mL (≈ 12.4 µM).

In turn, `C[C@H]1c2cccc(O)c2C(=O)C2=C(O)[C@]3(O)C(=O)C(C(N)=O)=C(O)[C@@H](N(C)C)[C@@H]3[C@@H](O)[C@@H]21.O` [DOXYCYCLINE] showed an MIC of 1 µg/mL. Against the preceding compound, the MIC is about 4-fold lower.

The next assay deals with Escherichia coli. In words: Antibacterial activity against ompF-deficient Escherichia coli AG100 harboring IS186 insertion in lon3 gene and Tn5 insertion in ycgE gene at 26 degC by Etest method. The assay is classed as functional.
`O=C(N[C@H](CO)[C@H](O)c1ccc([N+](=O)[O-])cc1)C(Cl)Cl` [CHLORAMPHENICOL] came in with an MIC of 13.3 µg/mL (≈ 41.2 µM).

Turning to `C[C@H]1c2cccc(O)c2C(=O)C2=C(O)[C@]3(O)C(=O)C(C(N)=O)=C(O)[C@@H](N(C)C)[C@@H]3[C@@H](O)[C@@H]21.O` [DOXYCYCLINE], it took 2 µg/mL to inhibit growth (MIC). Against the preceding compound, the MIC is about 6.7-fold lower.

For a further assay, the system named is Escherichia coli. In words: Antibacterial activity against wild-type Escherichia coli AG100 harboring marR mutant gene at 37 degC by Etest method. It is filed as functional.
In turn, `O=C(N[C@H](CO)[C@H](O)c1ccc([N+](=O)[O-])cc1)C(Cl)Cl` [CHLORAMPHENICOL] gave an MIC of 21 µg/mL (≈ 65 µM).

In turn, `C[C@H]1c2cccc(O)c2C(=O)C2=C(O)[C@]3(O)C(=O)C(C(N)=O)=C(O)[C@@H](N(C)C)[C@@H]3[C@@H](O)[C@@H]21.O` [DOXYCYCLINE] yielded an MIC of 3.3 µg/mL. This MIC is about 6.4-fold lower than that of the compound before.

For the next assay, the system named is Escherichia coli. In words: Antibacterial activity against ompF-deficient Escherichia coli AG100 at 26 degC by Etest method. The assay is classed as functional.
`O=C(N[C@H](CO)[C@H](O)c1ccc([N+](=O)[O-])cc1)C(Cl)Cl` [CHLORAMPHENICOL] showed a minimal inhibitory concentration (MIC) of 6 µg/mL (≈ 18.6 µM).

As for `C[C@H]1c2cccc(O)c2C(=O)C2=C(O)[C@]3(O)C(=O)C(C(N)=O)=C(O)[C@@H](N(C)C)[C@@H]3[C@@H](O)[C@@H]21.O` [DOXYCYCLINE], the minimal inhibitory concentration (MIC) came to 2 µg/mL.

The test system of a further assay is Escherichia coli. In words: Antibacterial activity against wild-type Escherichia coli AG100 harboring IS186 insertion in lon3 gene at 26 degC by Etest method. It is filed as functional.
Take `O=C(N[C@H](CO)[C@H](O)c1ccc([N+](=O)[O-])cc1)C(Cl)Cl` [CHLORAMPHENICOL]: the minimum inhibitory concentration (MIC) turned out to be 4 µg/mL (≈ 12.4 µM).

In the case of `C[C@H]1c2cccc(O)c2C(=O)C2=C(O)[C@]3(O)C(=O)C(C(N)=O)=C(O)[C@@H](N(C)C)[C@@H]3[C@@H](O)[C@@H]21.O` [DOXYCYCLINE], inhibition of growth (MIC) required 0.75 µg/mL. Compared with the last compound, the MIC is about 5.3-fold lower.

For a further assay, the system named is Escherichia coli. In words: Antibacterial activity against ompF-deficient Escherichia coli AG100 harboring IS186 insertion in lon3 gene and Tn5 insertion in ycgE gene at 37 degC by Etest method. It is filed as functional.
`O=C(N[C@H](CO)[C@H](O)c1ccc([N+](=O)[O-])cc1)C(Cl)Cl` [CHLORAMPHENICOL]: the MIC is 10.7 µg/mL (≈ 33.1 µM).

Regarding `C[C@H]1c2cccc(O)c2C(=O)C2=C(O)[C@]3(O)C(=O)C(C(N)=O)=C(O)[C@@H](N(C)C)[C@@H]3[C@@H](O)[C@@H]21.O` [DOXYCYCLINE], inhibition of growth (MIC) required 2 µg/mL.

The test system of a further assay is Escherichia coli. In words: Antibacterial activity against wild-type Escherichia coli AG100 harboring IS186 insertion in lon3 gene and Tn5 insertion in ycgE gene at 37 degC by Etest method. The assay is classed as functional.
For the compound `O=C(N[C@H](CO)[C@H](O)c1ccc([N+](=O)[O-])cc1)C(Cl)Cl` [CHLORAMPHENICOL], the MIC was found to be 9.3 µg/mL (≈ 28.8 µM).

`C[C@H]1c2cccc(O)c2C(=O)C2=C(O)[C@]3(O)C(=O)C(C(N)=O)=C(O)[C@@H](N(C)C)[C@@H]3[C@@H](O)[C@@H]21.O` [DOXYCYCLINE] came in with a minimal inhibitory concentration (MIC) of 2 µg/mL. This MIC is about 4.7-fold lower than that of the compound before.

The subject of a further assay is Escherichia coli. In words: Antibacterial activity against wild-type Escherichia coli AG100 harboring Tn5 insertion in ycgE gene at 37 degC by Etest method. The assay is classed as functional.
In turn, `O=C(N[C@H](CO)[C@H](O)c1ccc([N+](=O)[O-])cc1)C(Cl)Cl` [CHLORAMPHENICOL] registered an MIC of 4 µg/mL (≈ 12.4 µM).

In turn, `C[C@H]1c2cccc(O)c2C(=O)C2=C(O)[C@]3(O)C(=O)C(C(N)=O)=C(O)[C@@H](N(C)C)[C@@H]3[C@@H](O)[C@@H]21.O` [DOXYCYCLINE] showed an MIC of 1.17 µg/mL.

Another assay relates to Escherichia coli. In words: Antibacterial activity against wild-type Escherichia coli AG100 harboring marR mutant gene at 26 degC by Etest method. It is filed as functional.
In turn, `O=C(N[C@H](CO)[C@H](O)c1ccc([N+](=O)[O-])cc1)C(Cl)Cl` [CHLORAMPHENICOL] yielded an MIC of 24 µg/mL (≈ 74.3 µM).

In turn, `C[C@H]1c2cccc(O)c2C(=O)C2=C(O)[C@]3(O)C(=O)C(C(N)=O)=C(O)[C@@H](N(C)C)[C@@H]3[C@@H](O)[C@@H]21.O` [DOXYCYCLINE] displayed an MIC of 3.7 µg/mL.

Another assay concerns Escherichia coli. In words: Antibacterial activity against ompF-deficient Escherichia coli AG100 at 37 degC by Etest method. The assay is classed as functional.
With `O=C(N[C@H](CO)[C@H](O)c1ccc([N+](=O)[O-])cc1)C(Cl)Cl` [CHLORAMPHENICOL], the minimum inhibitory concentration (MIC) is 6.7 µg/mL (≈ 20.7 µM).

Turning to `C[C@H]1c2cccc(O)c2C(=O)C2=C(O)[C@]3(O)C(=O)C(C(N)=O)=C(O)[C@@H](N(C)C)[C@@H]3[C@@H](O)[C@@H]21.O` [DOXYCYCLINE], the lowest concentration to inhibit growth (MIC) was 2 µg/mL. This MIC lies about 3.4-fold lower than the previous one.
